{
  "source": "ChEMBL document CHEMBL3763019",
  "about": "“Discovery of benzenesulfonamide derivatives as potent PI3K/mTOR dual inhibitors with in vivo efficacies against hepatocellular carcinoma” (Bioorg Med Chem, 2016)",
  "key": {"786-0": {"system": "786-0", "experiment": "Antiproliferative activity against human 786-0 cells incubated for 48 hrs by sulforhodamine B assay", "type": "functional", "conditions": "786-0, 48 h", "outline": "(§1)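 Run externally by the US National Cancer Institute as part of its 60 human cancer cell line cytotoxicity screen (NCI-60).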"}, "ACHN": {"system": "ACHN", "experiment": "Antiproliferative activity against human ACHN cells incubated for 48 hrs by sulforhodamine B assay", "type": "functional", "outline": "as §1"}, "SN12C": {"system": "SN12C", "experiment": "Antiproliferative activity against human SN12C cells incubated for 48 hrs by sulforhodamine B assay", "type": "functional", "outline": "as §1"}, "[1]": {"experiment": "Antiproliferative activity against human TK10 cells incubated for 48 hrs by sulforhodamine B assay", "type": "functional", "conditions": "TK-10, 48 h"}, "[2]": {"experiment": "Antiproliferative activity against human UO31 cells incubated for 48 hrs by sulforhodamine B assay", "type": "functional", "conditions": "UO-31, 48 h"}, "[3]": {"experiment": "Antiproliferative activity against human PC3 cells incubated for 48 hrs by sulforhodamine B assay", "type": "functional", "conditions": "PC-3, 48 h", "outline": "as §1"}, "T47D": {"system": "T47D", "experiment": "Antiproliferative activity against human T47D cells incubated for 48 hrs by sulforhodamine B assay", "type": "functional", "outline": "as §1"}, "Mus musculus": {"system": "Mus musculus", "experiment": "Toxicity in BALB/C nude mouse xenografted with human Bel7404 cells assessed as reduction in body weight at 30 mg/kg, po qd for 14 consecutive days", "type": "organism-based", "conditions": "in vivo", "outline": "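Male BALB/C nude mice were implanted with BEL-7404 cells. When tumors reached 100–300 mm³ (after 12 days), mice were randomized to 6 per treatment group and 8 controls. The drug, suspended in 5% polysorbate 80 in water, was given orally once daily for 14 days from day 13. Body weight and mortality were tracked during dosing, and mice were sacrificed on day 29.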"}, "[4]": {"biological_target": "Phosphatidylinositol 4,5-bisphosphate 3-kinase catalytic subunit delta isoform (Homo sapiens, UniProt O00329)", "experiment": "Inhibition of PI3K-delta (unknown origin) using PIP2 as substrate incubated for 1 hr by Kinase-Glo luminescent kinase assay"}, "[5]": {"biological_target": "T1, Phosphatidylinositol 4,5-bisphosphate 3-kinase catalytic subunit gamma isoform (Homo sapiens, UniProt P48736)", "experiment": "Inhibition of PI3K-gamma (unknown origin) after 40 mins by ADP-Glo luminescent kinase assay", "outline": "(§2)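 Final enzyme was PI3Kβ 4.8 nM and PI3Kγ 7.6 nM. ADP-Glo reagent stopped the reaction (40 min), then detection reagent was added (60 min) and luminescence read. Percent inhibition was derived from RLU.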"}, "[6]": {"biological_target": "T2, Phosphatidylinositol 4,5-bisphosphate 3-kinase catalytic subunit delta isoform (Homo sapiens) (UniProt O00329)", "T2 sequence (whole entry)": "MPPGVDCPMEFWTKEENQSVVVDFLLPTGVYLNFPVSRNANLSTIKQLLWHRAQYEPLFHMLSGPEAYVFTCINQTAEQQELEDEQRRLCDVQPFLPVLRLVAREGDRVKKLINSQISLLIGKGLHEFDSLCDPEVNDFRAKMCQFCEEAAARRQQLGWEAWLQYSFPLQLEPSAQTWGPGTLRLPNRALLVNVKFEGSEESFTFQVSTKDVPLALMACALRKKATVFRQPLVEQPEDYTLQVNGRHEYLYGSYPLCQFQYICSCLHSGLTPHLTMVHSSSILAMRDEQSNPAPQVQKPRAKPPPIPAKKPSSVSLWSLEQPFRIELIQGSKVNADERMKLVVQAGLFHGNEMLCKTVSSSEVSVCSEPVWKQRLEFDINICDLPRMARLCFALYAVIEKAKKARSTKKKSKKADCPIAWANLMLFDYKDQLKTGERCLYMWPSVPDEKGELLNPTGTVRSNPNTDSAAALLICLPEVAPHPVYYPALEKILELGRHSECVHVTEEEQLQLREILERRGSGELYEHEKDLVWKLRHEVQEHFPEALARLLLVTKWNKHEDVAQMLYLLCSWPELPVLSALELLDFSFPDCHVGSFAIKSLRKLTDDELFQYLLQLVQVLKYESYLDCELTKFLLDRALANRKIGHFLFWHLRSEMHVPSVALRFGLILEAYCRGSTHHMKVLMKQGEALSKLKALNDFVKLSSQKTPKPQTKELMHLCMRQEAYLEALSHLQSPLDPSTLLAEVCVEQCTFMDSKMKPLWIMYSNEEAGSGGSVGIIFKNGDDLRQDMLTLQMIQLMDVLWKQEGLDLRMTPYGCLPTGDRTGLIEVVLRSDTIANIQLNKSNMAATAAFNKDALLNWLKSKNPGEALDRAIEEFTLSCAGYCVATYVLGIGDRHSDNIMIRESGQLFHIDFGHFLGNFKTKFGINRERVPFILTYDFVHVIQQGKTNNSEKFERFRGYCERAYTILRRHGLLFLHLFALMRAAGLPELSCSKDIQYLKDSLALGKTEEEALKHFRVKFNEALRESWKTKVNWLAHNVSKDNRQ", "experiment": "Inhibition of PI3K-delta (unknown origin) using PIP2 as substrate at 10 nM incubated for 1 hr by Kinase-Glo luminescent kinase assay", "outline": "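Final PIP2 was 50 µM and ATP 25 µM; PI3Kδ was 1.65 nM. Reactions ran 1 h at room temperature, then Kinase-Glo was added for 15 min before reading luminescence. Percent inhibition was derived from RLU. Dose-response used ten 3-fold dilutions (top 100 or 500 nM) in duplicate.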"}, "[7]": {"biological_target": "T1, Phosphatidylinositol 4,5-bisphosphate 3-kinase catalytic subunit gamma isoform", "experiment": "Inhibition of PI3K-gamma (unknown origin) at 10 nM after 40 mins by ADP-Glo luminescent kinase assay", "outline": "as §2"}, "[8]": {"experiment": "Antiproliferative activity against human MOLT4 cells incubated for 48 hrs by sulforhodamine B assay", "type": "functional", "conditions": "MOLT-4, 48 h", "outline": "as §1"}, "[9]": {"experiment": "Antiproliferative activity against human RPMI8226 cells incubated for 48 hrs by sulforhodamine B assay", "type": "functional", "conditions": "RPMI-8226, 48 h"}, "SR": {"system": "SR", "experiment": "Antiproliferative activity against human SR cells incubated for 48 hrs by sulforhodamine B assay", "type": "functional", "outline": "as §1"}, "EKVX": {"system": "EKVX", "experiment": "Antiproliferative activity against human EKVX cells incubated for 48 hrs by sulforhodamine B assay", "type": "functional"}, "[10]": {"experiment": "Antiproliferative activity against human SNB75 cells incubated for 48 hrs by sulforhodamine B assay", "type": "functional", "conditions": "SNB-75, 48 h", "outline": "as §1"}, "SK-MEL-5": {"system": "SK-MEL-5", "experiment": "Antiproliferative activity against human SK-MEL-5 cells incubated for 48 hrs by sulforhodamine B assay", "type": "functional", "conditions": "SK-MEL-5, 48 h", "outline": "as §1"}, "[11]": {"experiment": "Antiproliferative activity against human UACC257 cells incubated for 48 hrs by sulforhodamine B assay", "type": "functional", "conditions": "UACC-257, 48 h"}, "[12]": {"experiment": "Antiproliferative activity against human IGROV1 cells incubated for 48 hrs by sulforhodamine B assay", "type": "functional", "conditions": "IGROV-1, 48 h"}, "[13]": {"conditions": "read-out: pLC50 (the source's name) (converted)"}},
  "note": "pIC50: −log10 of the molar value.",
  "data": [
    {"smiles": "COc1ncc(-c2ccc3nccc(C#CCN4CCN(S(C)(=O)=O)CC4)c3c2)cc1NS(=O)(=O)c1ccc(F)cc1F", "values": [
      {"measurement": "GI50", "setting": "786-0", "result": 44.7, "unit": "nM"},
      {"measurement": "CC50", "setting": "786-0; [13]", "result": 49000, "unit": "nM"},
      {"measurement": "TGI", "setting": "786-0; read-out: pTGI (converted)", "result": 1450, "unit": "nM"},
      {"measurement": "GI50", "setting": "ACHN", "result": 45.7, "unit": "nM"},
      {"measurement": "CC50", "setting": "ACHN; [13]", "result": 34700, "unit": "nM"},
      {"measurement": "TGI", "setting": "ACHN; read-out: pTGI (converted)", "result": 6920, "unit": "nM"},
      {"measurement": "GI50", "setting": "SN12C", "result": 102, "unit": "nM"},
      {"measurement": "CC50", "setting": "SN12C; [13]", "result": "> 100000", "unit": "nM"},
      {"measurement": "TGI", "setting": "SN12C; read-out: pTGI (converted)", "result": 12300, "unit": "nM"},
      {"measurement": "GI50", "setting": "[1]", "result": 11.8, "unit": "nM"},
      {"measurement": "CC50", "setting": "[1]; [13]", "result": 38900, "unit": "nM"},
      {"measurement": "GI50", "setting": "[2]", "result": 31.6, "unit": "nM"},
      {"measurement": "CC50", "setting": "[2]; [13]", "result": 39800, "unit": "nM"},
      {"measurement": "TGI", "setting": "[2]; read-out: pTGI (converted)", "result": 11700, "unit": "nM"},
      {"measurement": "GI50", "setting": "[3]", "result": 63.1, "unit": "nM"},
      {"measurement": "CC50", "setting": "[3]; [13]", "result": 36300, "unit": "nM"},
      {"measurement": "TGI", "setting": "[3]; read-out: pTGI (converted)", "result": 10200, "unit": "nM"},
      {"measurement": "GI50", "setting": "T47D", "result": "< 10", "unit": "nM"},
      {"measurement": "CC50", "setting": "T47D; [13]", "result": "> 100000", "unit": "nM"},
      {"measurement": "TGI", "setting": "T47D; read-out: pTGI (converted)", "result": 13.5, "unit": "nM"},
      {"measurement": "Activity", "setting": "Mus musculus", "result": "Non-toxic"},
      {"measurement": "pIC50", "setting": "[4]", "result": 7.85},
      {"measurement": "pIC50", "setting": "[5]", "result": 8.57},
      {"measurement": "inhibition", "setting": "[6]", "result": 25.8, "unit": "%"},
      {"measurement": "inhibition", "setting": "[7]", "result": 95, "unit": "%"},
      {"measurement": "GI50", "setting": "[8]", "result": 38, "unit": "nM"},
      {"measurement": "CC50", "setting": "[8]; [13]", "result": "> 100000", "unit": "nM"},
      {"measurement": "TGI", "setting": "[8]; read-out: pTGI (converted)", "result": 1150, "unit": "nM"},
      {"measurement": "GI50", "setting": "[9]", "result": 263, "unit": "nM"},
      {"measurement": "TGI", "setting": "[9]; read-out: pTGI (converted)", "result": 1450, "unit": "nM"},
      {"measurement": "GI50", "setting": "SR", "result": 251, "unit": "nM"},
      {"measurement": "CC50", "setting": "SR; [13]", "result": "> 100000", "unit": "nM"},
      {"measurement": "TGI", "setting": "SR; read-out: pTGI (converted)", "result": 15500, "unit": "nM"},
      {"measurement": "GI50", "setting": "EKVX", "result": 25.7, "unit": "nM"},
      {"measurement": "CC50", "setting": "EKVX; [13]", "result": 42700, "unit": "nM"},
      {"measurement": "GI50", "setting": "[10]", "result": 10.7, "unit": "nM"},
      {"measurement": "CC50", "setting": "[10]; [13]", "result": 28800, "unit": "nM"},
      {"measurement": "TGI", "setting": "[10]; read-out: pTGI (converted)", "result": 151, "unit": "nM"},
      {"measurement": "GI50", "setting": "SK-MEL-5", "result": 195, "unit": "nM"},
      {"measurement": "CC50", "setting": "SK-MEL-5; [13]", "result": 2950, "unit": "nM"},
      {"measurement": "TGI", "setting": "SK-MEL-5; read-out: pTGI (converted)", "result": 550, "unit": "nM"},
      {"measurement": "GI50", "setting": "[11]", "result": 38.9, "unit": "nM"},
      {"measurement": "CC50", "setting": "[11]; [13]", "result": 15500, "unit": "nM"},
      {"measurement": "TGI", "setting": "[11]; read-out: pTGI (converted)", "result": 603, "unit": "nM"},
      {"measurement": "GI50", "setting": "[12]", "result": "< 10", "unit": "nM"},
      {"measurement": "CC50", "setting": "[12]; [13]", "result": "> 100000", "unit": "nM"}
    ]}
  ]
}
